Results: ChEMBL document CHEMBL4400539, “Discovery of a Novel Chemotype of Histone Lysine Methyltransferase EHMT1/2 (GLP/G9a) Inhibitors: Rational Design, Synthesis, Biological Evaluation, and Co-crystal Structure” (J Med Chem, 2019)
Calls of active or inactive are those of the source. The rule behind the calls is not given here.

Tests used:
[1] = target: T1, Histone-lysine N-methyltransferase EHMT2 (Homo sapiens) (UniProt Q96KQ7); test: Inhibition of recombinant human G9a at 25 uM using biotinylated-Histone H3 peptide (1 to 21 residues) after 30 mins by AlphaLISA assay relative to control
T1 sequence (whole entry): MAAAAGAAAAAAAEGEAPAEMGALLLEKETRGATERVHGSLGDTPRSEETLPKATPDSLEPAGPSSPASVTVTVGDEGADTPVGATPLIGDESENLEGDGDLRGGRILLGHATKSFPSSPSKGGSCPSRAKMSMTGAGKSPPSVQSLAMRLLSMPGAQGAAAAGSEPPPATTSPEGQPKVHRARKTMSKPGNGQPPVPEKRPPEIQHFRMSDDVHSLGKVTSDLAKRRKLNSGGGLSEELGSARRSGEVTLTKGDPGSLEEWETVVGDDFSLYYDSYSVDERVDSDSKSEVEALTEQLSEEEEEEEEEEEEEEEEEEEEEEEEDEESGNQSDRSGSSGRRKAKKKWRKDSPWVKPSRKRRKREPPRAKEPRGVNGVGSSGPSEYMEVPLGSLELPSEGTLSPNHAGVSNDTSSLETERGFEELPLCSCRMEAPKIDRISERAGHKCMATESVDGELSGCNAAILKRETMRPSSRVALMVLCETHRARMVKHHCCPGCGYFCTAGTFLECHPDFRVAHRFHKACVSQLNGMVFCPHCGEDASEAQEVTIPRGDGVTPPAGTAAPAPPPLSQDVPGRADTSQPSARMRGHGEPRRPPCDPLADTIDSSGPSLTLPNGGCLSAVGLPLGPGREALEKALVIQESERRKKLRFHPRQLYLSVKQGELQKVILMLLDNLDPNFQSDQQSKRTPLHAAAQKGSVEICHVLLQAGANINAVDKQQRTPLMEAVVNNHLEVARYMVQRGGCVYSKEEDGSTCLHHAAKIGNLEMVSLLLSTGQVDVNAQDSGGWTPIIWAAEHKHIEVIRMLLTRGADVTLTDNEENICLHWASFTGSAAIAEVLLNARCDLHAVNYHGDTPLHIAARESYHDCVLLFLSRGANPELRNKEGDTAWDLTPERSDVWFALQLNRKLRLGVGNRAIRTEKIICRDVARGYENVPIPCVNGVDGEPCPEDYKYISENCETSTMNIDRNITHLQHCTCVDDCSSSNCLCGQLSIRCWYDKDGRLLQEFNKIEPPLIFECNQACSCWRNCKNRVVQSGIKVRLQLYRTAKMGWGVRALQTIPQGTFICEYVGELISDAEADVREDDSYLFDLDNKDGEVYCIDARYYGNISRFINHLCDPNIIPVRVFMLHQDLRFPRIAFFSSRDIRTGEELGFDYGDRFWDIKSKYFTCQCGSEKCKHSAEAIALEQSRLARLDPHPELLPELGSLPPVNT
Outline: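 G9a AlphaLISA at fixed 10 or 25 μM compound: human recombinant G9a 1 nM, 30 min preincubation, then biotinylated H3(1–21) 100 nM plus SAM 15 μM for 30 min at room temperature, pH 8.8 Tris buffer with 0.01% Tween-20; anti-H3K9me2 acceptor and streptavidin donor beads; percent of DMSO control.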

[2] = target: DNA (cytosine-5)-methyltransferase 1 (Homo sapiens, UniProt P26358); test: Inhibition of N-terminal GST-tagged recombinant full length human DNMT1 (2 to 1632 residues) using poly(dI-dC)):poly(dI-dC) as substrate preincubated for 20 mins followed by [3H]-SAM and measured after 60 mins by scintillation counting
[3] = target: T2, Lysine-specific demethylase 4A (Homo sapiens) (UniProt O75164); test: Inhibition of recombinant human JMJD2A at 10 to 25 uM using biotinylated-Histone H3 peptide (1 to 21 residues) as substrate preincubated for 30 mins followed by substrate addition and measured after 60 mins in presence of SAM by AlphaLISA assay relative to control
T2 sequence (whole entry): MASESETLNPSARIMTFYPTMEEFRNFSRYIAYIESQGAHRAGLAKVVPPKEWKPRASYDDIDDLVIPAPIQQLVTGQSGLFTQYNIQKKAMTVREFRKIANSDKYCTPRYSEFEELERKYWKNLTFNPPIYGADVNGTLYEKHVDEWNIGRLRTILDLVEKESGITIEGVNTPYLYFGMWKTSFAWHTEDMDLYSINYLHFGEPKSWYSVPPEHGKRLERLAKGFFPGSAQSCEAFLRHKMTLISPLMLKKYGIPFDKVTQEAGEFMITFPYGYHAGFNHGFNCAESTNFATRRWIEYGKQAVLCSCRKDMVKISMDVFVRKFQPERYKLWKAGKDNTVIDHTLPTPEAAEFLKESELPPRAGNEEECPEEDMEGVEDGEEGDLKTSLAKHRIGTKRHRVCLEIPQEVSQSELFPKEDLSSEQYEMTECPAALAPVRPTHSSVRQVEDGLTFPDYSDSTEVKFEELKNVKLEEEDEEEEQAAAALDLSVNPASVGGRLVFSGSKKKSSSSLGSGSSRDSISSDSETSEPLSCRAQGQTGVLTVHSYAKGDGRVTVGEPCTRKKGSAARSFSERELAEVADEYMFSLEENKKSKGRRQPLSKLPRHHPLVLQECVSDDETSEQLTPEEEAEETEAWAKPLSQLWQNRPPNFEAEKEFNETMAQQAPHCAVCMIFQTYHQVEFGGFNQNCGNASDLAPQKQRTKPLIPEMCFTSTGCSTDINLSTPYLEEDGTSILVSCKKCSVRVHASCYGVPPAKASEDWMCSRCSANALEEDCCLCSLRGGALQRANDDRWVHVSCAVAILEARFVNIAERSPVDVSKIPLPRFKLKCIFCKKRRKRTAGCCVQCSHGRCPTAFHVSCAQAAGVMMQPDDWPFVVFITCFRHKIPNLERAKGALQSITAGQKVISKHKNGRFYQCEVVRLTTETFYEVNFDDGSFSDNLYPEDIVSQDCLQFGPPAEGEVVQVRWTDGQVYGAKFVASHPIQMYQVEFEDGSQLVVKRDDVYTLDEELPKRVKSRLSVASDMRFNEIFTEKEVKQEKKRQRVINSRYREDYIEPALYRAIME

[4] = Metabolic stability in human liver microsomes assessed as parent compound turn over percentage at 1 mM preincubated for 5 mins followed by NADPH addition and measured for 60 mins by UHPLC analysis; assay type: ADME, Microsome; settings: read-out: Drug metabolism
[5] = Apparent permeability of the compound after 24 hrs by BBB-PAMPA; assay type: ADME
[6] = target: T3, Histone-lysine N-methyltransferase EHMT2 (Homo sapiens, UniProt Q96KQ7); test: Competitive inhibition of recombinant human G9a using biotinylated-Histone H3 peptide (1 to 21 residues) as substrate at varying concentration after 30 mins in presence SAM by Lineweaver-Burk plot analysis
T3 sequence (Q96KQ7 whole entry): T1 sequence (whole entry)

Chain of DNA (cytosine-5)-methyltransferase 1 (P26358 whole entry, the tested form may be a part): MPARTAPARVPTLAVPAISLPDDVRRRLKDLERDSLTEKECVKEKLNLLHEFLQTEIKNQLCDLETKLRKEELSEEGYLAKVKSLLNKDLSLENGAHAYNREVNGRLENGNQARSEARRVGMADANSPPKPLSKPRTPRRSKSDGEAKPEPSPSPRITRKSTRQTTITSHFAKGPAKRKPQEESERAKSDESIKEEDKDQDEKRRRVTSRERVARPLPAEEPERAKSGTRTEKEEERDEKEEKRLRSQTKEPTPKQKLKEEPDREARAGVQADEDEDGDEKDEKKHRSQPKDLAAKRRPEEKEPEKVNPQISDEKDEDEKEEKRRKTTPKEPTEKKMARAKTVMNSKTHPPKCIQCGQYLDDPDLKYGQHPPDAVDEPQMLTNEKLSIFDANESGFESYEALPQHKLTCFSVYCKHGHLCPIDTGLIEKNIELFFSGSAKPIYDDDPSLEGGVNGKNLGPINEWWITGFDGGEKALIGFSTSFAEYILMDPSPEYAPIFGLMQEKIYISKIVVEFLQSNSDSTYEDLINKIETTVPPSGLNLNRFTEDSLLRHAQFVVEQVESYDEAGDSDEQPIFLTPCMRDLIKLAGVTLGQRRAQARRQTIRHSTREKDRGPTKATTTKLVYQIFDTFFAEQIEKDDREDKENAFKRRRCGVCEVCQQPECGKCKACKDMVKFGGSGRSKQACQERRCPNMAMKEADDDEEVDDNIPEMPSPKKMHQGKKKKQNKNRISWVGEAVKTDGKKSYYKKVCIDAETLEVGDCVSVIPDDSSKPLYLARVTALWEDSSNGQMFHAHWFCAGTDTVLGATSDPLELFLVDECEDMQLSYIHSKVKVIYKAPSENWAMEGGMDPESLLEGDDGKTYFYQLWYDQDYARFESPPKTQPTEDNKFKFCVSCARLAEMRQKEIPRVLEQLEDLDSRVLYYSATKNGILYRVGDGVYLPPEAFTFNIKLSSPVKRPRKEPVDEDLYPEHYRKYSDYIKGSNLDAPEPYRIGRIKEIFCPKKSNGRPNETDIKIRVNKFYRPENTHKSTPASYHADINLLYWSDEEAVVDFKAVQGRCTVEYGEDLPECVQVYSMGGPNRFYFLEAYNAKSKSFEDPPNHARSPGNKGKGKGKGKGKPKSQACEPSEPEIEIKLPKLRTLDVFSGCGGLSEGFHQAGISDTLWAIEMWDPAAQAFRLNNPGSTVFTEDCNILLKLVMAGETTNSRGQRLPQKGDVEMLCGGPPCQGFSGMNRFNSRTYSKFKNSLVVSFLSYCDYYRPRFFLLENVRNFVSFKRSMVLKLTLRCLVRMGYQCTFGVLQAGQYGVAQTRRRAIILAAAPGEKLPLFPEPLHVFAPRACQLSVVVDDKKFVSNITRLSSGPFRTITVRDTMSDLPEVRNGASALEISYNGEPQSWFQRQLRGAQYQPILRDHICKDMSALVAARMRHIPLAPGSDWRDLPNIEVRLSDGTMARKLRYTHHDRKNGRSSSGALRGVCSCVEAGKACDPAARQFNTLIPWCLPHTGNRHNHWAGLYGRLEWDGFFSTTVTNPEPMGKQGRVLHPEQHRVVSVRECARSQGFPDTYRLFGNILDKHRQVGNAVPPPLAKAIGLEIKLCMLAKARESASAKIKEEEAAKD

COc1cc2c(cc1OCCCN1CCCC1)N=C(C1CCCCC1)CN=C2NC1CCN(C(C)C)CC1
inhibition [1]: 98% | IC50 [2]: 3.1 µM | inhibition [3]: inactive | metabolised at 1 h [4]: 2.25% | Papp [5]: 2.3 ×10⁻⁷ cm/s | Ki [6]: 0.0138 µM
